Test [1] concerns K562. The experiment in a line: Induction of apoptosis in human K562 cells assessed as increase in phosphorylated Bcl2 level at 1.25 to 20 uM after 24 hrs by immunoblotting. The test is classed as functional, cell-based. The essentials: (§1)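 Cells treated 24 h with a range of doses, with 1 μM doxorubicin as control. Cells were harvested into Laemmli buffer, run on SDS-PAGE and blotted to nitrocellulose. Membranes were probed overnight with primary antibodies (PARP, Ser139-phospho-H2AX, Bcl-2, β-actin loading control), then peroxidase secondaries, with ECL detection on a CCD imager.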
A general note: In western blotting, separated proteins are transferred to a membrane and probed.

For test [2], the target named is Wee1-like protein kinase (Homo sapiens) (UniProt P30291). The experiment in a line: Inhibition of WEE1 (unknown origin).
Test [3] concerns MCF7. As to the kind of experiment: Induction of apoptosis in human MCF7 cells assessed as increase in gammaH2AX level at 1.25 to 20 uM after 24 hrs by immunoblotting. The test is classed as functional, cell-based. The essentials: as §1
Test [4] deals with MCF7. As to the kind of experiment: Growth inhibition of human MCF7 cells after 72 hrs by Calcein AM dye based fluorescence assay. It is filed as functional. The conditions noted are these: MCF7, 72 h. In outline:
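Cells in DMEM with 10% FBS at 37 °C, 5% CO2, treated in triplicate with six doses for 72 h. Calcein AM was added for 1 h and live-cell fluorescence read at 485/538 nm. GI50 was taken from dose-response curves.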

The test system of test [5] is K562. As to the kind of experiment: Cell cycle arrest in human K562 cells assessed as accumulation at G2/M phase assessed as accumulation of histone H3 phosphorylation at serine 10 residues at 5 uM after 24 hrs by propidium iodide staining-based flow cytometric analysis (reference value: 2.2%). The test is classed as functional.
In test [6] the test system is K562. The experiment in a line: Cell cycle arrest in human K562 cells assessed as accumulation at S phase at 10 uM after 24 hrs by propidium iodide staining-based flow cytometric analysis (reference value: 50.3%). The test is classed as functional.
The target in test [7] is Cyclin-dependent kinase 1 (Homo sapiens) (UniProt P06493). The experiment in a line: Inhibition of CDK1 (unknown origin).
In test [8] the target is Serine/threonine-protein kinase pim-2 (Homo sapiens) (UniProt Q9P1W9). As to the kind of experiment: Inhibition of PIM2 (unknown origin).
Test [9] has as its target T1, Dual specificity protein kinase TTK (Homo sapiens) (UniProt P33981).
T1 sequence (whole entry): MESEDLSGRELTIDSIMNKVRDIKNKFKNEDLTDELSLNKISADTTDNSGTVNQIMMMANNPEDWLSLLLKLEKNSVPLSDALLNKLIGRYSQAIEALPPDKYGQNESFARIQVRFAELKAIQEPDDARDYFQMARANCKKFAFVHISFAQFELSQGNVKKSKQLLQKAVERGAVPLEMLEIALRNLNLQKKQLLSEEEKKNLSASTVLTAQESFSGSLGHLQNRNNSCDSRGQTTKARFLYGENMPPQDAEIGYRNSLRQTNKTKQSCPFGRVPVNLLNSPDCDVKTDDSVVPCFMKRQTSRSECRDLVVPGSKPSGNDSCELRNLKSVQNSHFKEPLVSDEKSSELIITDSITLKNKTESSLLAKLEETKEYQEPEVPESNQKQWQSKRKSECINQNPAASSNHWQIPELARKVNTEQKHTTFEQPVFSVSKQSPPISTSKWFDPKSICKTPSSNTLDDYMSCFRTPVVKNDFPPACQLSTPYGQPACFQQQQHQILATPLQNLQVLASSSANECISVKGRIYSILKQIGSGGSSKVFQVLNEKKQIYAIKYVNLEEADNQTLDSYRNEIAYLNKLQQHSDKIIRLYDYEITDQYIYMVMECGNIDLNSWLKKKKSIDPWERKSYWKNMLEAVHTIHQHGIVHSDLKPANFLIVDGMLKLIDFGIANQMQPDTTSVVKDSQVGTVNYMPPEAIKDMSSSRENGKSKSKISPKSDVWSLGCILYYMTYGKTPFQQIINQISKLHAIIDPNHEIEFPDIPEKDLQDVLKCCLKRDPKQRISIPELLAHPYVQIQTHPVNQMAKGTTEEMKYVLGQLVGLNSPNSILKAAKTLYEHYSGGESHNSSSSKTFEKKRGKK
As to the kind of experiment: Inhibition of TTK (unknown origin).

In test [10] the test system is K562. The experiment in a line: Induction of apoptosis in human K562 cells assessed as activation of caspase 3/7 using Ac-DEVD-AMC as substrate after 24 hrs by fluorescence assay. The test is classed as functional, cell-based. In outline:
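K562 cells were cultured overnight and treated with increasing concentrations for 24 h. Lysis buffer (3×; HEPES pH 7.4, NaCl, KCl, MgCl2, EGTA, NP40, CHAPS, sucrose, DTT, PMSF) containing 150 μM Ac-DEVD-AMC was added for 2 h. Fluorescence was read at 346/442 nm and normalized to untreated control.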

In test [11] the target is Death-associated protein kinase 3 (Homo sapiens) (UniProt O43293). The experiment in a line: Inhibition of DAPK3 (unknown origin).
The target in test [12] is Serine/threonine-protein kinase NIM1 (Homo sapiens) (UniProt Q8IY84). As to the kind of experiment: Inhibition of NIM1 (unknown origin).
The subject of test [13] is K562. The experiment in a line: Cell cycle arrest in human K562 cells assessed as accumulation at G2/M phase at 10 uM after 24 hrs by propidium iodide staining-based flow cytometric analysis (reference value: 15%). It is filed as functional. (Flow cytometry measures light scatter and fluorescence of single cells or particles in a stream.)

Active and inactive are the calls of the source. The rule behind the calls is not given here.

Sequence of Wee1-like protein kinase (Homo sapiens) (P30291 whole entry, looked up): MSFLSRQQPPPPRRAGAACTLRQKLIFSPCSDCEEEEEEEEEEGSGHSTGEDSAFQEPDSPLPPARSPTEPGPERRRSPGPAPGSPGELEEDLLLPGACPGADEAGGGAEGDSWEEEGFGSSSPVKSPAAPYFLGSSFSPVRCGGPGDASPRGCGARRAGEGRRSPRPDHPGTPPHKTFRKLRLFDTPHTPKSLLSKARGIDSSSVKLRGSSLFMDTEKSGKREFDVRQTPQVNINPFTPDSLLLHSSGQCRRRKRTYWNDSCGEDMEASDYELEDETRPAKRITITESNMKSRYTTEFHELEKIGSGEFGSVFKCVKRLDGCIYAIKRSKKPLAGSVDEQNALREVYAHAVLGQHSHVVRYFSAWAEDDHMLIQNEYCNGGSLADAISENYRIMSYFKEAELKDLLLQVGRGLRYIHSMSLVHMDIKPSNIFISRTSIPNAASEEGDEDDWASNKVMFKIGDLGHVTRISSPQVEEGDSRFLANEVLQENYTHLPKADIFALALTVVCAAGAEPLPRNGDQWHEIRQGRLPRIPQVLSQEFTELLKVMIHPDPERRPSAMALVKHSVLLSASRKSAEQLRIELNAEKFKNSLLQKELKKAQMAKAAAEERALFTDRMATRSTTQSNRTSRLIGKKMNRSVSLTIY
Sequence of Serine/threonine-protein kinase NIM1 (Homo sapiens) (Q8IY84 whole entry): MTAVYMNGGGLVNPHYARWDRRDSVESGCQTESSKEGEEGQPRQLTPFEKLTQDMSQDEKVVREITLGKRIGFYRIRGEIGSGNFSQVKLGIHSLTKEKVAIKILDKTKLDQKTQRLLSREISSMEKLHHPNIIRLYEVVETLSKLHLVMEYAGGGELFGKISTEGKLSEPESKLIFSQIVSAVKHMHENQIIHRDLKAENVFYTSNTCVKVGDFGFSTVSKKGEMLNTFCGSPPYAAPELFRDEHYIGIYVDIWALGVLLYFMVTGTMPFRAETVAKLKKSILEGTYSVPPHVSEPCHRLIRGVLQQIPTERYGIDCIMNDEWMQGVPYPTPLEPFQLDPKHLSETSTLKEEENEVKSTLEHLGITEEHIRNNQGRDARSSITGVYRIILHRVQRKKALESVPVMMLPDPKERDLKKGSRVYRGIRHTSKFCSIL
Sequence of Cyclin-dependent kinase 1 (Homo sapiens) (P06493 whole entry, looked up): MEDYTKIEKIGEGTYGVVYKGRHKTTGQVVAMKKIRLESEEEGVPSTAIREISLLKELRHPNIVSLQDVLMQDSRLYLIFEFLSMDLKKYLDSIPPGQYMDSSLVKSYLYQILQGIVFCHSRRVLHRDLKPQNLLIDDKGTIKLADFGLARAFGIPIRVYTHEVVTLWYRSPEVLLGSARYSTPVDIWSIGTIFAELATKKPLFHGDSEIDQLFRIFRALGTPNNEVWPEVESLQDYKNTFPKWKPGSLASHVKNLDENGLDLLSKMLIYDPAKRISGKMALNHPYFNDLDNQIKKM
Sequence of Serine/threonine-protein kinase pim-2 (Homo sapiens) (Q9P1W9 whole entry, looked up): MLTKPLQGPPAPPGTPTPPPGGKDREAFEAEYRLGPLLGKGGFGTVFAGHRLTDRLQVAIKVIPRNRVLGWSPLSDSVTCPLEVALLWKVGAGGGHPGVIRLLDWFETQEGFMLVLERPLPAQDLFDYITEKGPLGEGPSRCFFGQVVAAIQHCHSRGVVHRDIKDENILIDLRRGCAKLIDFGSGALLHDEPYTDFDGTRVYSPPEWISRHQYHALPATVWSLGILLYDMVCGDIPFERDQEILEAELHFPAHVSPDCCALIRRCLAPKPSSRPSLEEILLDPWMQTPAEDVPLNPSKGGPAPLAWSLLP
Sequence of Death-associated protein kinase 3 (Homo sapiens) (O43293 whole entry, looked up): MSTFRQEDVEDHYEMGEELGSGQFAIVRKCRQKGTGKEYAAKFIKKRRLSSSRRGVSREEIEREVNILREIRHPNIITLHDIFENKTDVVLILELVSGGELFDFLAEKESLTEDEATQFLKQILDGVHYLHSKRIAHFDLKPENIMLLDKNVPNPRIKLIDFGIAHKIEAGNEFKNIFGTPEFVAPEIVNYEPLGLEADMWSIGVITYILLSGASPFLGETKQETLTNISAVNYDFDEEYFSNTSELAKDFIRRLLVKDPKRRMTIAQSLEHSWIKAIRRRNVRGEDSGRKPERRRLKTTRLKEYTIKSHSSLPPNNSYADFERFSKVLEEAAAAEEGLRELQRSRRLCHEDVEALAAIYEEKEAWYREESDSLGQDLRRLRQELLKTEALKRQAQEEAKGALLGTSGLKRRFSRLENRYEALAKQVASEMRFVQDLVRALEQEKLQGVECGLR

By GI50 is commonly meant the concentration giving 50% growth inhibition. Regarding `CCCCCc1cc2nn(-c3ccccc3)cc2cn1`, the result in test [1] and in test [3] was Active. For the same molecule, the inhibition entry in [2], in test [7], in [8], in [9], in test [11] and in test [12] was “inactive” in each case. Moreover, the 50% growth inhibitory concentration (GI50) in test [4] was 11.8 µM. The Activity in test [5] was 20.4%; in test [6], 3.3%; in test [10], “Dose-dependent effect”; in [13], 82%.

(Values after ChEMBL document CHEMBL4229372, “Synthesis and anti-mitotic activity of 2,4- or 2,6-disubstituted- and 2,4,6-trisubstituted-2H-pyrazolo[4,3-c]pyridines” (2018).)
